# High-throughput results from PubChem BioAssay.
# An excerpt weighted towards active compounds, which were near 1.4% of everything screened.
# HIV Env fusion – blocks HIV Env-driven cell-cell fusion | 360,000 compounds, 1.1% hits | AID 651610 | HeLa-JRFL Env/CEM21 cell fusion, luciferase | inhibition, % at 12.3 µM;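 active = mean replicate inhibition score of at least 50 and every replicate individually at or above 50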;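 note: 0% = plate neutral controls and 100% = maraviroc near 300 nM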
# INS-1E GSIS act – primary screen for activators of insulin secretion dependent on glucose, INS-1E cells, GLuc reporter luminescence; INS-1E GLuc reporter insulin secretion, 2-3 h; activation, % at 16.6 µM; 370,000 compounds, 0.61% hits; AID 743287;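 active = lowest replicate activation of at least 40%, so every replicate reaches that level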;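 note: 0% = median of neutral control wells and 100% = median of IBMX positive control wells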
# FN deposition inh – fibronectin deposition inhibition; AH1F fibroblasts, Alexa488-fibronectin deposition fluorescence, overnight; inhibition, % at 12.6 µM; 350,000 compounds, 0.086% hits; AID 743247;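 active = mean inhibition across replicates of 30% or more, regardless of how many single replicates reach that level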;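 note: positive control wells lacked labelled fibronectin entirely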
#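 Schedule: 1 h cell adhesion before compound, then overnight fibronectin incubation; test system: AH1F fibroblast monolayer depositing Alexa488-labelled fibronectin into matrix; quantity: 10000 AH1F cells per well; probe or stimulus: fluorescent fibronectin at 24 nM final; signal: fluorescence, ex 485 nm, em 525 nm; evaluation: percent inhibition as loss of matrix-bound fibronectin fluorescence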
# ERp5 inh – ERp5 (human) disulfide isomerase inhibition. ERp5 insulin aggregation, absorbance 650 nm, 90 min. AID 651711. 350,000 compounds, 0.05% hits. inhibition, % at 9.99 µM;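 active = mean replicate inhibition above about 25%, with every replicate also reaching it, limit read from the data, passing the limit was not always enough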
# PDI inh – blocks human protein disulfide isomerase activity; P07237; PDI insulin aggregation turbidity, A650, 90 min; inhibition, % at 10 µM; 350,000 compounds, 0.052% hits;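 active = mean inhibition across replicates of 30% or more, whatever share of single replicates reach that level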
# Target sequence (P07237 whole entry, looked up): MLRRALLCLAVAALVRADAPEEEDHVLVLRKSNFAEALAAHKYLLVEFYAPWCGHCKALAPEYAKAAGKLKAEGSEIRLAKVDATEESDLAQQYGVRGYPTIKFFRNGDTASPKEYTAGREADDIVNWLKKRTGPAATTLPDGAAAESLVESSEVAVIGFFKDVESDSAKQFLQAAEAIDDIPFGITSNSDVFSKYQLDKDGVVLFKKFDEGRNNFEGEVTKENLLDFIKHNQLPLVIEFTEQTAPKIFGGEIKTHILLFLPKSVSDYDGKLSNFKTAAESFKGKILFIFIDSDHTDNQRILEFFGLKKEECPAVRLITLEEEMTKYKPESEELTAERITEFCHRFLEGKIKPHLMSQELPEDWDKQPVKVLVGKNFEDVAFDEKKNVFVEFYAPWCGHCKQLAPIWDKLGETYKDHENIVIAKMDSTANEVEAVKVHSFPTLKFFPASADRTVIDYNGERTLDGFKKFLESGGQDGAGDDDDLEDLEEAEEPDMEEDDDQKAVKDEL
# An asterisk follows results filed as active; / = not tested or not shown; [ ] = another dose, or the depositor's remark.
SMILES,HIV Env fusion,INS-1E GSIS act,FN deposition inh,ERp5 inh,PDI inh
COC(=O)c1ccccc1NC(=O)c1ccccc1N(C)S(=O)(=O)c1ccccc1,13,4,-1,0,-5
COc1ccccc1Oc1ccc(S(=O)(=O)NCc2ccccn2)cc1,76*,-28,/,/,3
CCc1nc2ccccc2c(C(=O)Oc2cccc3cccnc23)c1C,80*,/,25,/,4
CCc1ccc([C@H]2[C@@H]3C(=O)C[C@@H]4C(=O)N(C5CCCCC5)C(=O)[C@@H]4[C@@H]3CN2S(=O)(=O)c2ccc(C)cc2)cc1,155*,-20,/,0,/
O=C(C[C@@H]1CC[C@@H](NC(=O)C2CCC2)[C@H](CO)O1)NCCCN1CCOCC1,19[16.7 µM],1,-11,-3,/
CN(C)C(=O)COC(=O)c1cccnc1Nc1ccccc1F,9,80*,-5,-2,6
COc1ccc(OC(F)(F)F)cc1CC1(C)C(=O)Nc2cccc(Cl)c21 (stereo not given),83*,-15,-7,5,9
Cc1ccc(NC(=O)CCNS(=O)(=O)c2cc(Br)cnc2N)cc1Cl,32,-14,9,/,-1
CC(=NNC(=S)SCc1ccccc1)c1ccccn1,79*,/,7,-1,-6
COc1ccc(CCNC(=O)COC(=O)c2cncc(Br)c2)cc1OC,/,56*,-1,9,-3
C[C@]12CC[C@@H]3c4ccc(O)cc4C(=O)C[C@H]3[C@@H]1CC[C@@H]2O,/,/,-1,4,39*
CCSc1ccc(C(=O)Nc2ccc(Br)cn2)cc1[N+](=O)[O-],-14,-1,12,4,-5
Cc1ccccc1S(=O)(=O)N1C[C@@H](O)COC[C@@H]2O[C@@H](CC(=O)NCCc3ccccc3)CC[C@H]21,-16[16.7 µM],16,-1,1,/
C#CCOCCOCCOCCNc1nc(N2CCN(C(=O)C(Cc3cc4ccccc4[nH]3)n3cc(C(N)C(C)CC)nn3)CC2)nc(N2CCN(C(=O)C(Cc3cc4ccccc4[nH]3)n3cc(C(N)C(C)CC)nn3)CC2)n1 (stereo not given),/,/,/,/,55*
C[C@@H]1CN([C@H](C)CO)C(=O)c2cc(NS(C)(=O)=O)ccc2O[C@@H]1CN(C)C(=O)NC1CCCCC1,/,5,/,-8,/
O=C(OC1CCOC1=O)c1cc(-c2cccs2)nc2ccccc12 (stereo not given),10,59*,0,-1,1
COc1ccc(-c2nnc(Nc3nc4c(OC)cccc4s3)o2)c(OC)c1,39,/,-2,/,4
COC(=O)C[C@H]1CC[C@H]2[C@@H](COc3ccc(NC(=O)C4CCOCC4)cc3C(=O)N2C)O1,/,4,8,0,/
COCCn1c(C)cc(C2=NNC(=NC3CC3)SC2)c1C,57*,30,4,0,-1
CCCCCCN1C[C@@H](n2cc(C3CC3)nn2)[C@H](O)C[C@@H]1c1ccc(C)cc1,-52,-19,-3,4,13
C[C@@H]1CN([C@@H](C)CO)C(=O)c2cc(C#CC(C)(C)O)cnc2O[C@H]1CN(C)C(=O)C1CC1,-2[16.7 µM],-1,-17,3,/
O=C(OCc1c(-c2ccccc2)ncc2ccccc12)c1cccs1,13,55*,2,0,-2
O=C(O)c1ccc(S(=O)(=O)N2CCC3(CC2)CC(=O)c2ccccc2O3)cc1,11,50*,6,-1,-3
CCCN1C[C@@H](C)[C@@H](OC)CN(C)C(=O)c2cc(NC(=O)NC3CCCC3)ccc2OC[C@@H]1C,/,-1,3,-5,/
O=C(NCc1ccc(F)cc1)[C@H]1[C@H](CO)[C@H]2Cn3c(cccc3=O)[C@H]2N1Cc1ccccn1,/,4,/,1,/
SMILES,HIV Env fusion,INS-1E GSIS act,FN deposition inh,ERp5 inh,PDI inh
CN1c2ccc(-c3ccccc3F)cc2[C@@H]2[C@@H](CCN2C(=O)Nc2ccc(F)cc2)[C@@H]1CO,/,-6,4,/,/
CC(C)c1ccc(-n2nnnc2SCC(=O)NC2CC2)cc1,64*,-2,4,2,-2
COc1ccccc1-c1ccc2c(c1)O[C@@H](CN(C)S(=O)(=O)c1ccc(F)cc1)[C@@H](C)CN([C@@H](C)CO)S2(=O)=O,/,3,/,-3,/
Cc1cc(NC(=O)CCNS(=O)(=O)c2cc(Br)cnc2N)ccc1Br,59*,/,-5,/,4
CCOc1ccccc1-c1noc(CCC(=O)Nc2cccnc2)n1,-11,6,3,2,1
O=C(Nc1ncn[nH]1)c1ccc(Cl)c(Cl)c1,-40,44*,8,2,6
CC(C)NC(=O)Nc1ccc2c(c1)C(=O)N([C@H](C)CO)C[C@@H](C)[C@H](CN(C)Cc1ccc(C(F)(F)F)cc1)OCCCC[C@@H](C)O2,75*[16.7 µM],-15,4,-1,/
CCCC#Cc1ccc2c(c1)O[C@@H](CN(C)C(=O)Nc1ccc(OC)cc1)[C@H](C)CN([C@H](C)CO)S2(=O)=O,-13[16.7 µM],-26,/,7,/
COc1ccc(-c2cnc3c(c2)C(=O)N([C@H](C)CO)C[C@H](C)[C@H](CN(C)C(=O)C2CCC2)O3)cc1,7[16.7 µM],3,/,3,/
C[C@@H]1CN([C@H](C)CO)S(=O)(=O)c2ccc(-c3ccccc3)cc2O[C@@H]1CN(C)Cc1ccccc1,65*[16.7 µM],-3,8,/,/
C[C@@H](NC(=O)C[C@@H]1CC[C@H](NC(=O)C2CCOCC2)[C@@H](CO)O1)c1ccccc1,-7[16.7 µM],-1,8,-3,/
O=C([C@@H]1CC=C[C@@H]2CCN(C3CCCCC3)C(=O)[C@@H]21)N1CCN(c2ccccc2)CC1,9,-28,-12,1,-4
COC(=O)/C=C1\OCc2cc(OC)c(OC)cc21,-26,55*,8,2,/
CN1CCN(C(=O)C[C@H]2CC[C@H](NC(=O)Cc3ccccn3)[C@@H](CO)O2)CC1,-12[16.7 µM],16,1,-2,/
CCOC(=O)[C@H]1[C@H]2COc3ccc(Br)cc3[C@@H]2N2C(=O)c3c(C)cc(C)cc3NC(=O)[C@@]12C,67*,/,15,-6,3
FC(F)(F)c1nc(-c2cccnc2)ncc1-c1nnnn1-c1ccccc1,0,/,4,/,4
C=CC(=O)N1C/C(=C/c2ccc(F)cc2)C(=O)/C(=C\c2ccc(F)cc2)C1,111*,-3,26,4,1
CCOC(=O)CN(C(=O)CSc1nnc(Cc2ccccc2)n1-c1ccc(C)cc1)c1ccccc1,/,/,/,/,5
O=C(C[C@@H]1CC[C@@H]2[C@H](COC[C@H](O)CN2C(=O)Nc2ccc(Cl)cc2)O1)N1CCCCC1,/,-10,3,-3,/
CCc1ccc([C@H]2[C@@H]3C(=O)C[C@@H]4C(=O)N(Cc5ccccc5)C(=O)[C@@H]4[C@@H]3CN2S(=O)(=O)c2ccc(C)cc2)cc1,71*,-1,-1,0,/
CO[C@H]1CN(C)C(=O)c2cc(NC(=O)Cc3ccccc3)ccc2OC[C@@H](C)N(CC2CC2)C[C@H]1C,-3[16.7 µM],8,-1,2,/
N#CCn1c(C2CCCCC2)nc2ccccc2c1=O,0,/,1,/,-4
C[C@@H]1CN([C@H](C)CO)C(=O)c2cc(NC(=O)Nc3ccc(C(F)(F)F)cc3)ccc2O[C@@H](C)CCCCO[C@H]1CN(C)Cc1ccccc1,66*[16.7 µM],-20,0,-3,/
CCN1C(=O)N[C@H]2C[C@H](C(=O)N3CCCC3)[C@H](C)[C@H](c3ccccc3)C[C@H]21,-12,10,3,-6,/
